From ChEMBL document CHEMBL4145466, “Design, synthesis, and biological evaluation of novel combretastatin A-4 thio derivatives as microtubule targeting agents” (Eur J Med Chem, 2018)
Active and inactive are the calls of the source.

Key:
[1] = system: MCF7; experiment: Cell cycle arrest in human MCF7 cells assessed as accumulation of cells at G2/M phase at 0.1 to 1 uM after 24 hrs by propidium iodide staining-based FACS analysis; format: functional
How it was run: (§1)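 Cells were seeded at 5 × 10^5 per well in DMEM with 10% FBS and left overnight, then exposed to 0.1, 0.5 or 1 µM for 24 h. DMSO served as the negative control and 50 nM camptothecin as the positive control. Cells were trypsinized, fixed in 70% ethanol for 30 min at 4 °C, stained with 50 µg/mL PI plus 100 µg/mL RNase A for 30 min in the dark, and analysed by flow cytometry. Results are mean ± SD of three experiments, compared by ANOVA with Dunnett's test.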

[2] = system: A-431; experiment: Cytotoxicity against human A431 cells after 48 hrs by MTT assay; format: functional, cell-based; conditions: A-431, 48 h
How it was run: (§2)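 Cells in DMEM with 10% FBS were plated at 2 × 10^4 per well and left overnight, then treated for 48 h at 0.6–20 µM (six concentrations) from 10 mM DMSO stocks. MTT was added for 2 h, and formazan was dissolved in DMSO and read at 570 nm. Viability was expressed as % of control, with IC50 taken from dose-response curves. Results are mean ± SD of three independent experiments.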

[3] = system: HeLa; experiment: Cytotoxicity against human HeLa cells after 48 hrs by MTT assay; format: functional, cell-based; how it was run: as §2
[4] = system: MDA-MB-231; experiment: Cytotoxicity against human MDA-MB-231 cells after 48 hrs by MTT assay; format: functional, cell-based; conditions: MDA-MB-231, 48 h; how it was run: as §2
[5] = system: A549; experiment: Cytotoxicity against human A549 cells after 48 hrs by MTT assay; format: functional, cell-based; conditions: A549, 48 h
[6] = system: SK-OV-3; experiment: Cytotoxicity against human SKOV3 cells after 48 hrs by MTT assay; format: functional, cell-based; conditions: SK-OV-3, 48 h; how it was run: as §2
[7] = system: HaCaT; experiment: Cytotoxicity against human HaCaT cells after 48 hrs by MTT assay; format: cell-based; how it was run: as §2
[8] = Cytotoxicity against human CCD39Lu cells after 48 hrs by MTT assay; format: cell-based; how it was run: as §2
[9] = system: A-431; experiment: Cell cycle arrest in human A431 cells assessed as accumulation of cells at G2/M phase at 0.1 to 1 uM after 24 hrs by propidium iodide staining-based FACS analysis; format: functional; how it was run: as §1
[10] = system: HaCaT; experiment: Cell cycle arrest in human HaCaT cells assessed as accumulation of cells at G2/M phase at 0.1 to 1 uM after 24 hrs by propidium iodide staining-based FACS analysis; how it was run: as §1
[11] = target: T1, Tubulin (Homo sapiens) (UniProt P68371+Q9H4B7+P0DPH7+P68366+Q13509+Q71U36+P04350+Q3ZCM7+P07437+P68363+Q9BQE3+Q6PEY2+Q13885+Q9BVA1+Q9BUF5); experiment: Inhibition of tubulin polymerization in human MCF7 cells assessed as micronuclei formation at 1 uM after 24 hrs by ELISA; format: cell-based
[12] = target: T1, Tubulin (Homo sapiens); experiment: Inhibition of tubulin polymerization in human MDA-MB-231 cells assessed as micronuclei formation at 1 uM after 24 hrs by ELISA; format: cell-based
[13] = target: T1, Tubulin (Homo sapiens); experiment: Inhibition of tubulin polymerization in human SKOV3 cells assessed as micronuclei formation at 1 uM after 24 hrs by ELISA; format: cell-based
[14] = target: T1, Tubulin (Homo sapiens); experiment: Inhibition of tubulin polymerization in human MCF7 cells assessed as micronuclei formation at 1 uM after 24 hrs by Hoechst 33258/FITC staining-based […] analysis; format: cell-based
How it was run: (§3)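 Cells seeded at 12.5 × 10^4 per well and exposed to 1 µM compound for 24 h. Nuclei were stained with Hoechst 33258 (10 µg/mL, 30 min, 37 °C), then fixed in 4% formaldehyde/PBS (15 min, RT). Cells were permeabilized with 1% Triton X-100, blocked with 2% BSA/PBS for 1 h, and incubated with anti-α-tubulin-FITC (1:50) overnight at 4 °C. Imaged by fluorescence microscopy.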

[15] = target: T1, Tubulin (Homo sapiens); experiment: Inhibition of tubulin polymerization in human HeLa cells assessed as micronuclei formation at 1 uM after 24 hrs by Hoechst 33258/FITC staining-based […] analysis; format: cell-based; how it was run: as §3
[16] = target: T1, Tubulin (Homo sapiens); experiment: Inhibition of tubulin polymerization in human SKOV3 cells assessed as micronuclei formation at 1 uM after 24 hrs by Hoechst 33258/FITC staining-based flow cytometric analysis; format: cell-based; how it was run: as §3
[17] = system: Tubulin; experiment: Inhibition of tubulin polymerization in human HaCaT cells assessed as micronuclei formation at 1 uM after 24 hrs by Hoechst 33258/FITC staining-based […]; format: cell-based; how it was run: as §3
[18] = system: MCF7; experiment: Induction of apoptosis in human MCF7 cells after 24 hrs by FITC Annexin V/propidium iodide staining-based FACScan flow cytometric analysis; format: functional, cell-based
How it was run: (§4)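 After 24 h of compound exposure, 1 × 10^6 cells were labelled with annexin V-FITC and PI for 15 min at 25 °C in the dark. They were read on a FACScan with 488 nm excitation, detecting FITC at 525 nm and PI at 620 nm. Results are mean ± SD of three independent experiments, with Dunnett's test against control.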

[19] = system: HeLa; experiment: Induction of apoptosis in human HeLa cells after 24 hrs by FITC Annexin V/propidium iodide staining-based FACScan flow cytometric analysis; format: functional, cell-based; how it was run: as §4
[20] = system: SK-OV-3; experiment: Induction of apoptosis in human SKOV3 cells after 24 hrs by FITC Annexin V/propidium iodide staining-based FACScan flow cytometric analysis; format: functional, cell-based; how it was run: as §4
[21] = system: A-431; experiment: Induction of apoptosis in human A431 cells after 24 hrs by FITC Annexin V/propidium iodide staining-based FACScan flow cytometric analysis; format: functional, cell-based; how it was run: as §4
[22] = target: T1, Tubulin (Homo sapiens); experiment: Inhibition of tubulin polymerization in human A431 cells assessed as micronuclei formation at 1 uM after 24 hrs by Hoechst 33258/FITC staining-based flow cytometric analysis; format: cell-based
[23] = target: T1, Tubulin (Homo sapiens); experiment: Inhibition of tubulin polymerization in human A431 cells assessed as perturbation in cytoskeleton structure at 1 uM after 24 hrs by ELISA; format: cell-based
[24] = system: Tubulin; experiment: Inhibition of tubulin polymerization in human HaCaT cells assessed as perturbation in cytoskeleton structure at 1 uM after 24 hrs by ELISA; format: cell-based
[25] = target: T1, Tubulin (Homo sapiens); experiment: Inhibition of tubulin polymerization in human MDA-MB-231 cells assessed as perturbation in cytoskeleton structure at 1 uM after 24 hrs by ELISA; format: cell-based
[26] = target: T1, Tubulin (Homo sapiens); experiment: Inhibition of tubulin polymerization in human MCF7 cells assessed as perturbation in cytoskeleton structure at 1 uM after 24 hrs by Hoechst 33258/FITC staining-based flow cytometric analysis; format: cell-based; how it was run: as §3
[27] = target: T1, Tubulin (Homo sapiens); experiment: Inhibition of tubulin polymerization in human A431 cells assessed as perturbation in cytoskeleton structure at 1 uM after 24 hrs by Hoechst 33258/FITC staining-based flow cytometric analysis; format: cell-based
[28] = target: T1, Tubulin (Homo sapiens); experiment: Inhibition of tubulin polymerization in human HeLa cells assessed as perturbation in cytoskeleton structure at 1 uM after 24 hrs by Hoechst 33258/FITC staining-based flow cytometric analysis; format: cell-based
[29] = system: Tubulin; experiment: Inhibition of tubulin polymerization in human HaCaT cells assessed as perturbation in cytoskeleton structure at 1 uM after 24 hrs by Hoechst 33258/FITC staining-based […]; format: cell-based; how it was run: as §3
[30] = target: T1, Tubulin (Homo sapiens); experiment: Inhibition of tubulin polymerization in human MDA-MB-231 cells assessed as perturbation in cytoskeleton structure at 1 uM after 24 hrs by Hoechst 33258/FITC staining-based flow cytometric analysis; format: cell-based

COc1ccc(-c2ocnc2-c2cc(OC)c(SC)c(OC)c2)cc1O
250 nM: IC50 [2] | IC50 [6]
9 nM: IC50 [3]
710 nM: IC50 [4]
320 nM: IC50 [7]
active: Activity [1] | Activity [9] | inhibition [11] | inhibition [12] | inhibition [13] | inhibition [14] | inhibition [15] | inhibition [16] | Activity [18] Dose-dependent effect | Activity [19] Dose-dependent effect | Activity [20] Dose-dependent effect | Activity [21] Dose-dependent effect | inhibition [22] | inhibition [23] | inhibition [25] | inhibition [26] | inhibition [27] | inhibition [28] | inhibition [30]
> 20000 nM: IC50 [5] | IC50 [8]
Active: inhibition (INH) [17] | inhibition (INH) [24] | inhibition (INH) [29]
Toxic: Activity [10]

COc1ccc(-c2ocnc2-c2cc(Br)c(OC)c(OC)c2)cc1SC
Toxic: Activity [10]
630 nM: IC50 [3]
430 nM: IC50 [2]
active: Activity [1] | Activity [9] | inhibition [11] | inhibition [12] | inhibition [13] | inhibition [14] | inhibition [15] | inhibition [16] | Activity [18] Dose-dependent effect | Activity [19] Dose-dependent effect | Activity [20] Dose-dependent effect | Activity [21] Dose-dependent effect | inhibition [22] | inhibition [23] | inhibition [25] | inhibition [26] | inhibition [27] | inhibition [28] | inhibition [30]
520 nM: IC50 [7]
Active: inhibition (INH) [17] | inhibition (INH) [24] | inhibition (INH) [29]
> 20000 nM: IC50 [5] | IC50 [8]
1160 nM: IC50 [6]
920 nM: IC50 [4]
